Experimental data as given in paper PMC3652433 (MedChemComm, 2013).

Tests used:
hMOR = hMOR (Homo sapiens, UniProt P35372); type: cell-based; conditions: hMOR-CHO cells with Gqi5; data not shown
CCR5 [1] = molecular target: CCR5 (Homo sapiens, UniProt P51681); experiment: Ca2+ flux assay in Gqi5 transfected CCR5-MOLT-4 cells; type: cell-based; conditions: for Potency decrease in RANTES induced Ca2+ flux inhibition compared to maraviroc: relative to maraviroc
HIV-1SF162 = type: cell-based; conditions: human astrocytes
In short: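 Human astrocytes infected with R5 HIV-1SF162; infection assessed by a luciferase-based read-out of relative Tat protein expression at 18 h post-infection. Dose–response was run per compound first. Fixed levels: test compound 100 nM, CCR5 antagonist reference 100 nM, opioid antagonist reference 1.5 μM. Values are […] ± SEM of three independent experiments; statistics vs uninfected control cells.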

astroglial cells = experiment: Viability of astroglial cells, dual fluorescence labeling with AOPI; type: cell-based, human; conditions: 100 nM, data not shown
CCR5 [2] = molecular target: CCR5 (Macaca mulatta, UniProt P61813); experiment: CCR5 competitive radioligand binding assay; parameters: species or system rhesus macaque; conditions: relative to maraviroc
[3] = 100 nM, R5 HIV-1SF162, 18 h post-infection

CCR5 (Homo sapiens, UniProt P51681), sequence (P51681 whole entry): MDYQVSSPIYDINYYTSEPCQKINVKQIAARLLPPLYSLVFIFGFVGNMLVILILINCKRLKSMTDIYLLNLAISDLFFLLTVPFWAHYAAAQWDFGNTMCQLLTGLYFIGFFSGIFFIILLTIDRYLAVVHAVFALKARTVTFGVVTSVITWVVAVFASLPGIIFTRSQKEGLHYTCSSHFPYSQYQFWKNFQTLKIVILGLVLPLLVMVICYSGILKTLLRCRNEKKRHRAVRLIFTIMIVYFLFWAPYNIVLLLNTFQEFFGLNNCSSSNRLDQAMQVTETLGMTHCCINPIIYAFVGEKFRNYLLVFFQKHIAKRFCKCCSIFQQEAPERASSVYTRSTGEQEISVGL
hMOR, sequence (P35372 whole entry): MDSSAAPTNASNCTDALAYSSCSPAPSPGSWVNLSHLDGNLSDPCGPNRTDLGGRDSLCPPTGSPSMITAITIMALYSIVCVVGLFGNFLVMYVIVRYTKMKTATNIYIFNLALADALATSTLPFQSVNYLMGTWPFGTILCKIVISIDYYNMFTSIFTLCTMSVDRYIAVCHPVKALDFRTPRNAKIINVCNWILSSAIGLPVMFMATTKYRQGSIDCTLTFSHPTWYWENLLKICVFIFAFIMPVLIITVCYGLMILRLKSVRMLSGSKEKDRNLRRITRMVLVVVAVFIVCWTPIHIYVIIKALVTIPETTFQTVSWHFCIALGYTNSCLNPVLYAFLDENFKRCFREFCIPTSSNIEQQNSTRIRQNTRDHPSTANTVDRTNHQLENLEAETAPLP

Compound	MOR agonism in Ca2+ mobilization assay (hMOR)	Potency decrease in RANTES induced Ca2+ flux inhibition compared to maraviroc (CCR5 [1])	Effect on viral entry / Tat expression (HIV-1SF162; [3])	also measured
Cc1nnc(C(C)C)n1C1CC2CCC(C1)N2CC[C@H](NC(=O)C1CCC(F)(F)CC1)c1ccc(NC(=O)COCC(=O)NCCCCCCCNC(=O)COCC(=O)N[C@@H]2CC[C@@]3(O)[C@H]4Cc5ccc(O)c6c5[C@@]3(CCN4CC3CC3)[C@H]2O6)cc1 (some centres unmarked) [compound 1]	No agonism was observed	approximately 60 fold	significantly effective in inhibiting viral entry	CCR5 agonism in Ca2+ assay (CCR5 [1]; CCR5-MOLT-4 cells with Gqi5, data not shown): no CCR5 agonism was detected; Decrease in Tat expression compared to maraviroc alone (HIV-1SF162; 100 nM, vs maraviroc 100 nM): at least a two-fold decrease in Tat expression; Effect on viability of astroglial cells (astroglial cells): did not affect the viability of astroglial cells
CNC(=O)COCC(=O)NCCCCCCCNC(=O)COCC(=O)N[C@@H]1CC[C@@]2(O)[C@H]3Cc4ccc(O)c5c4[C@@]2(CCN3CC2CC2)[C@H]1O5 [compound 2]	No agonism was observed	–	–	–
CNC(=O)COCC(=O)NCCCCCCCNC(=O)COCC(=O)Nc1ccc([C@H](CCN2C3CCC2CC(n2c(C)nnc2C(C)C)C3)NC(=O)C2CCC(F)(F)CC2)cc1 (some centres unmarked) [compound 3]	–	~300 fold	–	–
Cc1nnc(C(C)C)n1C1CC2CCC(C1)N2CC[C@H](NC(=O)C1CCC(F)(F)CC1)c1ccc(N)cc1 (some centres unmarked) [compound 4]	–	–	–	Decrease in CCR5 binding affinity compared to maraviroc (CCR5 [2]): approximately 65 fold
O=C1CC[C@@]2(O)[C@H]3Cc4ccc(O)c5c4[C@@]2(CCN3CC2CC2)[C@H]1O5 [naltrexone, reference compound]	–	–	–	Effect on Tat production (HIV-1SF162; 1.5 μM, R5 HIV-1SF162, 18 h post-infection): did not show significant effect on Tat production
maraviroc [reference compound]	–	–	considerably inhibited viral entry	–
